Assay results collected from several papers.
Lines come from different studies, so protocols differ.
murC: UDP-N-acetylmuramate--L-alanine ligase (murC, Escherichia coli K-12, UniProt P17952)
MTNR1A: Melatonin receptor type 1A (MTNR1A, Homo sapiens, UniProt P48039)
Trypanothione synthetase: Trypanothione synthetase (Trypanosoma cruzi, UniProt Q9GT49)
Grm1: Metabotropic glutamate receptor 1 (Grm1, Rattus norvegicus, UniProt P23385)
BMP2K: BMP-2-inducible protein kinase (BMP2K, Homo sapiens, UniProt Q9NSY1)

The remaining activity of `CCCOc1ccc(OC)c(F)c1C(=O)c1ccc(C(=O)N[C@@H]2CNC[C@H]2NC(=O)c2ccc3[nH]ncc3c2)cc1` is reported as 3% (Rho-associated protein kinase 2 (ROCK2, Homo sapiens, UniProt O75116); enzyme activity, inhibitor; 10 µM).
The remaining activity of `N#Cc1ccc(COc2ccccc2C=NNS(=O)(=O)Cc2ccccc2)cc1` is reported as 100% (murC; enzyme activity, inhibitor, absorbance; 100 µM).
`COc1ccc2ncn(CCNC(C)=O)c2c1` gave an Emax of 53% (MTNR1A; GTPγS binding, agonist, radiometric; cell membranes).
The inhibition of `CN(C)C1CCN(CC#Cc2nn(C3CCCC3)c3nc(NCc4ccccc4)ncc23)C1` (stereo not shown) is reported as -2% (Testis-specific serine/threonine-protein kinase 1 (TSSK1B, Homo sapiens, UniProt Q9BXA7); enzyme activity, inhibitor, FRET; 1 µM).
`Cc1cc(NC(=O)c2cccc3cc(-c4cccc5[nH]nc(N)c45)ccc23)ccc1F` has an activity vs control of 95% (MAPK/MAK/MRK overlapping kinase (MOK, Homo sapiens, UniProt Q9UQ07); enzyme activity, inhibitor; 0.1 µM).
`NC(=O)CN1C(=O)Cc2c([nH]c3ccc(Br)cc23)-c2ccc(Cl)cc21` has an inhibition of 5.2% (Trypanothione synthetase; enzyme activity, inhibitor, absorbance; 30 µM).
`O=C(O)C(=O)Cc1ccccc1` has a Km of 760 µM (Macrophage migration inhibitory factor (MIF, Homo sapiens, UniProt P14174); enzyme activity, substrate).
`O=C(c1ccc(F)cc1)N(Cc1ccccc1)C1CCCCC1` has an inhibition of 20% (Substance-P receptor (TACR1, Homo sapiens, UniProt P25103); cell-free assay; 10 µM).
For `O=C(Nc1ccc(N2C(=O)c3ccccc3C2=O)c(Cl)c1)c1ncccc1Cl`, the Emax was 77% (Grm1; calcium signal, positive allosteric modulator; T-REx-293).
For `Cc1ccc(C(=O)Nc2ccc(CN3CCN(C)CC3)c(C(F)(F)F)c2)cc1C#Cc1cnc2cccnn12`, the remaining signal was 85% (Ephrin type-B receptor 6 (EPHB6, Homo sapiens, UniProt O15197); cell-free assay; 23.5 nM).
`O=C(Nc1cccc(Nc2ncc(Br)c(NCCc3cnc[nH]3)n2)c1)N1CCCC1` gave a remaining activity of 2% (BMP2K; enzyme activity, inhibitor, radiometric; 1 µM).
With `Nc1ncnc2occ(-c3ccc(NC(=O)Nc4cc(C(F)(F)F)ccc4F)cc3)c12` the remaining signal was 0.1% (Receptor-type tyrosine-protein kinase FLT3 (FLT3, Homo sapiens, UniProt P36888, ITD); cell-free assay, inhibitor; 20 µM).
The Emax of `COc1cc(I)c2[nH]cc(CCNC(C)=O)c2c1` is reported as 95% (MTNR1A; β-arrestin recruitment, agonist; CHO-K1; 90 min).
The inhibition of `NNC(=O)CN1C(=O)Cc2c([nH]c3ccc(Br)cc23)-c2ccc(Cl)cc21` is reported as 10.1% (Trypanothione synthetase; enzyme activity, inhibitor, absorbance; 30 µM).
`NS(=O)(=O)c1ccc(CNc2ccnc(Nc3cccc(NC(=O)N4CCCC4)c3)n2)cc1` gave a remaining activity of 80% (BMP2K; enzyme activity, inhibitor, radiometric; 1 µM).
The remaining activity of `O=C(Nc1ccc(C=NNS(=O)(=O)c2ccc3ccccc3c2)cc1)c1ccccc1Br` is reported as 41% (murC; enzyme activity, inhibitor, absorbance; 100 µM).
For `CC(CCC(=O)NCC(=O)O)C1CCC2C3CCC4CC(O)CCC4(C)C3CC(O)C12C` (stereo not shown), the ΔTm was 9.2 °C (Serine hydroxymethyltransferase, cytosolic (SHMT1, Homo sapiens, UniProt P34896); thermal stability; 50 µM).
`O=C(NCCCNc1nc(Nc2cccc(NC(=O)N3CCCC3)c2)ncc1I)c1cccs1` gave a remaining activity of 1% (BMP2K; enzyme activity, inhibitor, radiometric; 1 µM).
For `FC(F)(F)Oc1cccc(-c2cnc3ccc(-c4ccncc4)nn23)c1`, the activity vs control was 93% (Serine/threonine-protein kinase SIK3 (SIK3, Homo sapiens, UniProt Q9Y2K2); enzyme activity, inhibitor, radiometric; 1 µM).
With `CCN(Cc1ccccc1C(F)(F)F)C(=O)C1CCN(S(=O)(=O)c2ccc3[nH]ncc3c2)CC1` the inhibition was 11% (B2 bradykinin receptor (BDKRB2, Homo sapiens, UniProt P30411); ligand displacement, radioligand; 10 µM).
The Emax of `Cc1cccnc1C(=O)Nc1ccc(N2C(=O)c3cccc(Cl)c3C2=O)c(Cl)c1` is reported as 118% (Grm1; calcium signal, positive allosteric modulator; T-REx-293).
`COc1cc(NC(C)=O)c(Cl)cc1C(=O)Nc1nccs1` has an inhibition of 72% (Prostaglandin G/H synthase 1 (PTGS1, Homo sapiens, UniProt P23219); enzyme activity, inhibitor; 10 µM).
The remaining activity of `Cc1nn(CC(F)(F)F)cc1Nc1ncc(Br)c(NCc2ccc(S(N)(=O)=O)cc2)n1` is reported as 30% (BMP2K; enzyme activity, inhibitor, radiometric; 1 µM).
`COc1ccc2c(c1)C(CNC(N)=O)Cc1ccccc1C2` (stereo not shown) has an Emax of 8% (MTNR1A; GTPγS binding, agonist, radiometric; cell membranes).
For `O=C(Nc1ccc(C=NNS(=O)(=O)c2ccc3ccccc3c2)cc1)c1ccc([N+](=O)[O-])cc1`, the remaining activity was 71% (murC; enzyme activity, inhibitor, absorbance; 50 µM).
With `O=C(NCCCNc1nc(Nc2cccc(CN3CCOCC3)c2)ncc1C1CC1)C1CCC1` the remaining activity was 3% (BMP2K; enzyme activity, inhibitor, radiometric; 1 µM).
The ΔTm of `C[S+]([O-])c1ccc(-c2nc(-c3ccncc3)c(-c3ccc(F)cc3)[nH]2)cc1` (stereo not shown) is reported as 0.55 °C (BRWD3 (Homo sapiens, UniProt Q6RI45); thermal stability, DSF; 10 µM).
For `COc1cc2c(CCNC(C)=O)c(I)[nH]c2cc1[N+](=O)[O-]`, the Emax was 72% (MTNR1A; GTPγS binding, agonist, radiometric; cell membranes).
The inhibition of `O=C(CN1C(=O)Cc2c([nH]c3ccc(Br)cc23)-c2ccc(Cl)cc21)Nc1ccccc1` is reported as 29.6% (Trypanothione synthetase; enzyme activity, inhibitor, absorbance; 30 µM).
With `NS(=O)(=O)c1ccc(CNc2nc(Nc3cccc(NC(=O)N4CCCC4)c3)ncc2Br)cc1` the remaining activity was 1% (BMP2K; enzyme activity, inhibitor, radiometric; 1 µM).
For `O=C(CN1C(=O)Cc2c([nH]c3ccc(Br)cc23)-c2ccc(Cl)cc21)NC1=NCCS1`, the inhibition was 16% (Trypanothione synthetase; enzyme activity, inhibitor, absorbance; 30 µM).
`COc1cc2c(CCNC(C)=O)c[nH]c2cc1I` gave an Emax of 101% (MTNR1A; β-arrestin recruitment, agonist; CHO-K1; 90 min).
The remaining activity of `N#Cc1ccc(COc2ccccc2C=NNS(=O)(=O)c2ccc3ccccc3c2)cc1` is reported as 36% (murC; enzyme activity, inhibitor, absorbance; 100 µM).
`CCc1ccc2scc(CCNC(C)=O)c2c1` has an Emax of 75% (MTNR1A; cAMP, agonist, TR-FRET; CHO-K1; 20 min).
With `O=[N+]([O-])c1cccc(COc2ccccc2C=NNS(=O)(=O)c2ccc3ccccc3c2)c1` the remaining activity was 65% (murC; enzyme activity, inhibitor, absorbance; 50 µM).
The Emax of `COc1ccc2[nH]cc(CCNC(C)=O)c2c1I` is reported as 91% (MTNR1A; β-arrestin recruitment, agonist; CHO-K1; 90 min).
The remaining activity of `O=C(NCCCNc1nc(Nc2cccc(NC(=O)N3CCCC3)c2)ncc1Br)C1CCC1` is reported as -1% (BMP2K; enzyme activity, inhibitor, radiometric; 1 µM).
